Columns and labels:
Assay type in all cases: functional
[1] = tested on: Rattus norvegicus; assay: Antiallergic activity by rat passive cutaneous anaphylaxis (PCA) assay when administered iv.;value ranges between (0.06-0.4)
Procedure, shortened: (§1)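 Male rats sensitized by id injection of diluted rat anti-ovalbumin reaginic serum (0.1 mL each side of shaved back). 24 h later, compound in saline was mixed with 5 mg ovalbumin in 0.5 mL 2% Evans Blue and given iv at 1 mL/kg. Blued-spot diameters were read 30 min later. Six rats per group; ED50 is 50% area reduction versus control, with 95% confidence limits.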

[2] = tested on: Rattus norvegicus; assay: Antiallergic activity by rat passive cutaneous anaphylaxis (PCA) assay when administered per orally.;value ranges between (1.0-4.1.); conditions: po
Procedure, shortened: (§2)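 Rats were passively sensitized intradermally with diluted reaginic anti-ovalbumin serum 24 h before challenge. Compound was suspended in 1% acacia and dosed by oral feeding needle at 1 mL/kg. After 20-30 min, rats were challenged with 0.02 mg ovalbumin in 0.5 mL 2% Evans Blue. Blued areas were measured 30 min after challenge. Six rats per dose; ED50 is 50% area reduction from control, with 95% confidence limits.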

[3] = tested on: Rattus norvegicus; assay: Antiallergic activity by rat passive cutaneous anaphylaxis (PCA) assay when administered per orally;value ranges between (2.0-5.0.); conditions: po; procedure, shortened: as §2
[4] = tested on: Rattus norvegicus; assay: Antiallergic activity by rat passive cutaneous anaphylaxis (PCA) assay when administered perorally.; conditions: po; procedure, shortened: as §2
[5] = tested on: Rattus norvegicus; assay: antiallergic activity by rat passive cutaneous anaphylaxis (PCA) assay when administered iv; procedure, shortened: as §1
[6] = tested on: Rattus norvegicus; assay: Antiallergic activity by rat passive cutaneous anaphylaxis (PCA) assay when administered perorally; value ranges between (2.9-15.4); conditions: po; procedure, shortened: as §2
[7] = tested on: Rattus norvegicus; assay: Antiallergic activity by rat passive cutaneous anaphylaxis (PCA) assay when administered iv.;value ranges between (0.2-1.8.); procedure, shortened: as §1
[8] = tested on: Rattus norvegicus; assay: Antiallergic activity by rat passive cutaneous anaphylaxis (PCA) assay when administered per orally;value ranges between (1.5-9.0).; conditions: po; procedure, shortened: as §2
[9] = tested on: Rattus norvegicus; assay: Antiallergic activity by rat passive cutaneous anaphylaxis (PCA) assay when administered iv;value ranges between 0.02-0.07; procedure, shortened: as §1
[10] = tested on: Rattus norvegicus; assay: Antiallergic activity by rat passive cutaneous anaphylaxis (PCA) assay when administered per orally;value ranges between (0.32-1.04); conditions: po; procedure, shortened: as §2

COc1cccc(-c2csc(NC(=O)C(=O)O)n2)c1 showed an ED50 [1] of 0.16 mg/kg and an ED50 [2] of 2.1 mg/kg.
For CCOC(=O)C(=O)Nc1nc(-c2ccc(N3CCCCC3)cc2)cs1, the ED50 [3] was 3.2 mg/kg.
With O=C(O)C(=O)Nc1nc(-c2ccccc2)cs1 the ED50 [4] was about 1 mg/kg and the ED50 [5] was over 3 mg/kg.
Compound NCCO.O=C(O)C(=O)Nc1nc(-c2ccccc2O)cs1 has an ED50 [6] of 6.7 mg/kg and an ED50 [7] of 0.62 mg/kg.
Work on CCOC(=O)C(=O)Nc1nc(-c2ccc(O)cc2C)cs1 yielded an ED50 [8] of 3.7 mg/kg.
NCCO.O=C(O)C(=O)Nc1nc(-c2ccc3c(c2)OCCO3)cs1 showed an ED50 [9] of 0.039 mg/kg and an ED50 [10] of 0.6 mg/kg.

Reference: ChEMBL document CHEMBL1122270, “N-(4-substituted-thiazolyl)oxamic acid derivatives, a new series of potent, orally active antiallergy agents” (1983)
